High-throughput results as filed in PubChem.
Only some compounds are listed: those with a hit (about 6.8% of all), similar ones and a draw of the others.
PHOSPHO1 block = PubChem AID 1565; recombinant PHOSPHO1, absorbance phosphatase assay; inhibition, % at 13.3 µM; 290,000 tested, 1.1% active; in the data active = inhibition above about 60%
Target sequence (Q8TCT1 whole entry, looked up): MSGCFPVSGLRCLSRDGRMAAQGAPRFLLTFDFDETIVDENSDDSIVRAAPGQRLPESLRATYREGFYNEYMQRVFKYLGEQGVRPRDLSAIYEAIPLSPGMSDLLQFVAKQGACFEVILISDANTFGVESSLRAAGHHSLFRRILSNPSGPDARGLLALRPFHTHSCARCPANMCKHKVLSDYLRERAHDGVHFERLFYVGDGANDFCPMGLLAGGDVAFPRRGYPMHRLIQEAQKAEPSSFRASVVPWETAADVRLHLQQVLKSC
AI-2 QS mod = Vibrio harveyi AI-2 quorum sensing modulators, primary screen, JMH597 strain, luminescence/OD600 ratio; activity change, % at 7.5 µM; 300,000 tested, 0.4% active; Vibrio harveyi JMH597 AI-2 luminescence/OD600 ratio, 9 h; active compounds read low; strain lacks LuxN and CqsS sensors; 0 = neutral-control median; AID 2094, 2009; in the data active = activity change below about -75%, passing the limit was not always enough;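 note: luminescence divided by OD600 gain over 9 h not by final OD600 alone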
HCV core dimer = inhibitors of HCV core protein dimerization, primary screen, biochemical, TR-FRET, high-throughput; TR-FRET GST/Flag-core106 dimerization, 1536-well; inhibition, % at 5 µM; 300,000 tested, 0.33% active;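 active = inhibition above the mean of all tested compounds plus 3 SD, set per screening campaign, cut at about 45% in these data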
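System: GST/Flag-tagged HCV core106 proteins. Incubation: compound-protein-antibody incubation 4 h at 22.5 °C. Technique: HTRF with 340 nm excitation, 617/671 nm emission. Medium: KF-containing HEPES buffer, pH 7.45, DTT, CHAPS, BSA. Read-out: inhibition (%) from 671 over 617 nm ratio. Also added: Eu(K)-anti-GST 90 ng/mL plus XL665-anti-Flag 1 µg/mL.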
ALR inh = inhibitors of human ALR sulfhydryl oxidase, primary screen, biochemical, H2O2 detection, HRP-luminol luminescence, single point; inhibition, % (concentration not given with the values); purified ALR, DTT oxidation; FAD-linked sulfhydryl oxidase ALR (Homo sapiens), P55789; AID 485317, 2010; 290,000 tested, 3.8% active;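 active = mean replicate inhibition above about 79%, with every replicate also reaching it, limit read from the data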
Target sequence (P55789 whole entry, looked up): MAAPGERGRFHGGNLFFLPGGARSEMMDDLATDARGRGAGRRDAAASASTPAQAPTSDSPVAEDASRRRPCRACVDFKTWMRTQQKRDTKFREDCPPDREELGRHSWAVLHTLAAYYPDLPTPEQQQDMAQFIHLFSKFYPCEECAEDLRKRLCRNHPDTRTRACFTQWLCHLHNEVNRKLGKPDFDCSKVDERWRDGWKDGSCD
HSF-1 act = HSF-1 activators, primary screen, NIH3T3-HGL cells, MG132 stress, luminescence, single point. NIH3T3-HGL HSF-1 luciferase reporter, 8 h; 100% = twice DMSO control signal. activation, % at 9 µM. 300,000 tested, 1.7% active;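 active = mean replicate activation of at least 50% with a set share of replicates each reaching 50%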
HSF1 inhib = HSF1 inhibitors in luciferase reporter cells, primary screen, cell-based, NIH3T3, luminescence. AID 2098, 2009. 300,000 tested, 0.77% active. activity change, negative = inhibition, % at 7.5 µM (by protocol). NIH3T3-HGL HSE-luciferase, MG132-induced, luminescence 8 h; active compounds read low;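 active = more than half of replicate wells show activity change below -50%, luminescence cut by over half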;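 note: luciferase reports HSF-1 transcriptional activity via heat shock element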
A number is an active result; . = inactive; ? = inconclusive; / = no result given.

SMILES	PHOSPHO1 block	AI-2 QS mod	HCV core dimer	ALR inh	HSF-1 act	HSF1 inhib
CC(=O)C1=C(O)C(=O)N(c2ccc(Br)cn2)C1c1ccc(F)cc1 (stereo unspecified)	.	.	.	.	.	.
CCCOc1ccc(C(=O)NNC(=S)NC(C)=O)cc1	.	?	.	.	.	.
C=C(C)CC1Nc2ccccc2NC1CC(=C)C (stereo unspecified)	.	.	.	99	.	.
C/C(=N\Nc1nc(-c2ccccc2)cs1)c1cccs1	.	.	.	.	.	-70
O=C1C(=Cc2cccs2)C(=O)c2ccccc21	.	.	.	.	.	.
O=c1oc2cc(O)ccc2cc1-c1ccccc1	.	.	.	91	.	.
Cc1ccc(-n2c(SCC(=O)Nc3ccc(Cl)cc3)nc(O)cc2=O)cc1	.	.	.	94	.	.
Cc1ccc2cn[nH]c2c1[N+](=O)[O-]	.	.	.	.	.	.
CC(=O)N/C(=C/c1cccnc1)C(=O)Nc1ccc(Cl)cc1	/	.	.	.	.	.
CCOc1ccc(CNc2ccc3c(c2)nc(C)n3C)cc1	.	/	.	95.9	/	/
Cc1cccc(NC(=O)NNS(=O)(=O)c2ccc(F)cc2)c1	.	.	.	/	.	.
COC(=O)c1ccc(CN2CCN(C3CCCCC3)C(CCO)C2)cc1 (stereo unspecified)	.	.	.	.	.	-64
S=c1nc(SCc2ccccc2)[nH]c2ccccc12	.	.	65	.	?	.
O=c1c(Cl)c(N2CCCCC2)cnn1-c1nc2ccccc2[nH]1	.	.	.	/	.	.
O=C(CSc1ncnc2ccccc12)Nc1ccc2c(c1)OCO2	.	.	.	97.8	.	.
CCOC(=O)C1=C(C)NC(=S)NC1c1ccc(-c2ccc(Cl)cc2)o1 (stereo unspecified)	.	.	.	.	.	.
CCOC(=O)C1CCN(S(=O)(=O)c2cccc(-c3cn4cc(Cl)ccc4n3)c2)CC1	96.9	.	.	99.0	.	.
CCCOc1ccc(C(=O)NNC(=S)NC(=O)c2ccco2)cc1	.	?	.	.	.	.
COc1cc(OC)c(NS(=O)(=O)c2c(C(=O)N3CCCCC3)c(C)n(C)c2C)cc1Cl	.	.	.	.	.	.
Nc1cc(=O)[nH]c(SCc2ccc(Cl)cc2)n1	.	.	.	.	.	.
COc1cccc(CNc2ccc3[nH]c(=O)[nH]c3c2)c1OCc1ccccc1Cl	.	.	.	97.4	.	.
N#C/C(=C\c1ccccc1C(F)(F)F)C(=O)Nc1ccccc1	.	.	.	90.2	.	.
COc1ccc(-c2nnc(SCC(=O)c3ccc(C)o3)o2)cc1	.	.	/	/	.	.
O=C(/C=C/c1ccccc1)Nc1cc(S(=O)(=O)N2CCOCC2)ccc1N1CCCC1	.	.	.	.	.	.
Cc1cc(SCC(=O)Nc2ccc(O)cc2)n2nc(C)c(-c3ccccc3)c2n1	.	.	.	99	.	.
SMILES	PHOSPHO1 block	AI-2 QS mod	HCV core dimer	ALR inh	HSF-1 act	HSF1 inhib
COc1cc(/C=C2/NC(=O)N(Cc3ccccc3F)C2=O)ccc1O	.	.	.	99	107	.
CCC(=O)Nc1cccc(C(=O)/C=C/c2ccc(F)cc2)c1	.	.	.	.	75	.
COc1ccc(C2NC(=O)CS2)cc1OC (stereo unspecified)	.	.	.	98	.	.
Cc1oc(-c2ccc(F)cc2)cc1-c1nn2c(-c3ccoc3C)nnc2s1	98	.	91	97	.	.
C[N+](C)(C)CCCCCCC(=O)/C=N/O	.	.	.	.	.	.
CCN(CC)c1ccc(C(=S)N2CCN(c3ccccc3)CC2)cc1	74	.	.	.	.	.
CC(=O)Nc1ccc(-c2csc(NC(=O)c3ccc(C)o3)n2)cc1	.	.	.	.	.	.
CC(=O)Nc1ccc(SCC(=O)N(C)CC(=O)Nc2ccccc2Cl)cc1	/	/	/	98	/	/
Cc1cc(C)c2c(=O)[nH]c(SCC(=O)Nc3ccccc3)nc2n1	.	.	.	.	.	.
O=C(COc1coc(CN2CCN(c3ccccc3)CC2)cc1=O)Nc1ccc(F)cc1	/	.	.	/	.	.
CCOC(=O)/C(C#N)=C\N(C)C	.	.	.	.	.	.
CC(=O)c1cccc(Nc2c3c(nc4ccccc24)CCC3)c1	.	.	.	.	.	.
COC(=O)c1[nH]c2ccc(C)cc2c1NC(=O)CN1CCc2cc(OC)c(OC)cc2C1	69	.	.	.	.	.
CC(C)c1ccc(OCc2ccc(C(=O)N3CCCC3)o2)cc1	.	/	.	.	.	.
Oc1ccccc1-c1n[nH]c(=S)n1Cc1ccccc1	/	.	.	.	.	.
CCC1CCCCN1CCCNC(=O)C1CC(=O)N(CCc2ccccc2)C1 (stereo unspecified)	.	.	.	.	.	.
COc1ccc(NC(=O)c2cccc(OS(=O)(=O)N(C)C)c2)cc1	.	.	.	.	54.5	.
CC(=O)Cn1ncc(Br)c(Br)c1=O	.	.	/	/	.	-94
Cc1cccc(-c2n[nH]c(=S)n2Cc2ccccc2)c1	.	.	.	.	.	.
CCc1cccc(NC(=O)CSc2nc3c(c(=O)[nH]2)CCCC3)c1	.	.	.	.	/	/
CCOc1cc(OCC)cc(C(=O)Nc2cccnc2)c1	.	.	.	.	59	.
COc1ccc(NC(=O)CSc2nc(O)cc(=O)n2C)cc1	.	.	.	99	.	.
CCOc1cc(/C=C2/C(=N)N3OC(C)=CC3=NC2=O)ccc1OCCOc1ccccc1	.	.	.	.	.	.
CCc1nnc(NC(=O)CSc2ccc(-c3nc4ccc(C)cc4[nH]3)cn2)s1	.	.	.	.	68	.
COc1cc(OC)c(N(C)S(=O)(=O)c2cccc(C(=O)Nc3nnc(C4CC4)s3)c2)cc1Cl	.	.	.	/	131	.
